Assay results reported in ChEMBL document CHEMBL4049394, “Desing and synthesis of potent anti-Trypanosoma cruzi agents new thiazoles derivatives which induce apoptotic parasite death” (Eur J Med Chem, 2017).

How the values were obtained:
[1] = Cytotoxicity against mouse J774A.1 cells after 24 to 72 hrs by MTT assay; assay type: cell-based, J774.A1; conditions: read-out: MNCC
How it was run: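 J774A.1 macrophages in DMEM with 10% heat-inactivated FBS at 37 °C, 5% CO2. Seeded at 1×10^5 cells/well, 24 h preincubation, then compounds at 1–100 µg/mL for 72 h (table footnote: viability at 24 h). MTT 2 h, formazan dissolved in DMSO, absorbance read at 570 nm. Highest non-cytotoxic concentration reported.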

Trypanosoma cruzi [2] = assay: Induction of apoptosis in bloodstream trypomastigote stage of Trypanosoma cruzi Y infected in monkey LLC-MK2 cells assessed as late apoptotic cells at 3.2 uM measured after 24 hrs by Annexin-V-FITC/propidium iodide staining based flow cytometric method (reference value: 0.27%); assay type: functional
Trypanosoma cruzi [3] = assay: Antitrypanosomal activity against Trypanosoma cruzi Dm28c epimastigotes measured after 4 to 5 days by neubauer chamber method; assay type: functional
How it was run: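 Dm28c epimastigotes in LIT with 10% FBS, 1% hemin and gentamycin at 27 °C. Seeded at 10^6 cells/well and treated in triplicate for 4 days (table footnote: 5 days). Parasites counted in a Neubauer chamber against untreated wells as 100%. IC50 by nonlinear regression from at least five concentrations. Experiment repeated; only values with SD < 10% of mean kept.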

Trypanosoma cruzi [4] = assay: Potency index, ratio of benznidazole CC50 to compound CC50 for bloodstream trypomastigote stage of Trypanosoma cruzi Y infected in monkey LLC-MK2 cells; assay type: functional
Trypanosoma cruzi [5] = assay: Induction of apoptosis in bloodstream trypomastigote stage of Trypanosoma cruzi Y infected in monkey LLC-MK2 cells assessed as necrotic cells at 1.6 uM measured after 24 hrs by Annexin-V-FITC/propidium iodide staining based flow cytometric method (reference value: 0.014%); assay type: functional
Trypanosoma cruzi [6] = assay: Induction of apoptosis in bloodstream trypomastigote stage of Trypanosoma cruzi Y infected in monkey LLC-MK2 cells assessed as early apoptotic cells at 3.2 uM measured after 24 hrs by Annexin-V-FITC/propidium iodide staining based flow cytometric method (reference value: 0.31%); assay type: functional
Trypanosoma cruzi [7] = assay: Induction of apoptosis in bloodstream trypomastigote stage of Trypanosoma cruzi Y infected in monkey LLC-MK2 cells assessed as early apoptotic cells at 1.6 uM measured after 24 hrs by Annexin-V-FITC/propidium iodide staining based flow cytometric method (reference value: 0.31%); assay type: functional
Trypanosoma cruzi [8] = assay: Antitrypanosomal activity against bloodstream trypomastigote stage of Trypanosoma cruzi Y infected in monkey LLC-MK2 cells measured after 24 hrs by neubauer chamber method; assay type: functional; conditions: LLC-MK2, in Primates
How it was run: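 Y strain trypomastigotes taken from LLC-MK2 culture supernatant and held in RPMI-1640 with 10% FBS. Seeded at 4×10^5 cells/well and treated in triplicate for 24 h at 37 °C, 5% CO2. Motile parasites counted in a Neubauer chamber against untreated wells. IC50 by nonlinear regression from at least seven concentrations. Experiment repeated; SD < 10% of mean required.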

Trypanosoma cruzi [9] = assay: Induction of apoptosis in bloodstream trypomastigote stage of Trypanosoma cruzi Y infected in monkey LLC-MK2 cells assessed as late apoptotic cells at 1.6 uM measured after 24 hrs by Annexin-V-FITC/propidium iodide staining based flow cytometric method (reference value: 0.27%); assay type: functional
Trypanosoma cruzi [10] = assay: Induction of apoptosis in bloodstream trypomastigote stage of Trypanosoma cruzi Y infected in monkey LLC-MK2 cells assessed as necrotic cells at 3.2 uM measured after 24 hrs by Annexin-V-FITC/propidium iodide staining based flow cytometric method (reference value: 0.014%); assay type: functional
[11] = Selectivity index, ratio of highest non-cytotoxic concentration for mouse J774A.1 cells to CC50 for bloodstream trypomastigote stage of Trypanosoma cruzi Y infected in monkey LLC-MK2 cells; assay type: toxicity, cell-based; conditions: read-out: Selectivity Index
How it was run: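 Selectivity index is the highest non-cytotoxic concentration in J774A.1 macrophages divided by the 50% value against Y strain trypomastigotes measured after 24 h.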

Trypanosoma cruzi [12] = assay: Potency index, ratio of benznidazole CC50 to compound CC50 for Trypanosoma cruzi Dm28c epimastigotes; assay type: functional
Trypanosoma cruzi [13] = assay: Induction of apoptosis in bloodstream trypomastigote stage of Trypanosoma cruzi Y infected in monkey LLC-MK2 cells assessed as late apoptotic cells at 4.4 uM measured after 24 hrs by Annexin-V-FITC/propidium iodide staining based flow cytometric method (reference value: 0.27%); assay type: functional
Trypanosoma cruzi [14] = assay: Induction of apoptosis in bloodstream trypomastigote stage of Trypanosoma cruzi Y infected in monkey LLC-MK2 cells assessed as early apoptotic cells at 4.4 uM measured after 24 hrs by Annexin-V-FITC/propidium iodide staining based flow cytometric method (reference value: 0.31%); assay type: functional
Trypanosoma cruzi [15] = assay: Induction of apoptosis in bloodstream trypomastigote stage of Trypanosoma cruzi Y infected in monkey LLC-MK2 cells assessed as late apoptotic cells at 2.2 uM measured after 24 hrs by Annexin-V-FITC/propidium iodide staining based flow cytometric method (reference value: 0.27%); assay type: functional
Trypanosoma cruzi [16] = assay: Induction of apoptosis in bloodstream trypomastigote stage of Trypanosoma cruzi Y infected in monkey LLC-MK2 cells assessed as necrotic cells at 2.2 uM measured after 24 hrs by Annexin-V-FITC/propidium iodide staining based flow cytometric method (reference value: 0.014%); assay type: functional
Trypanosoma cruzi [17] = assay: Induction of apoptosis in bloodstream trypomastigote stage of Trypanosoma cruzi Y infected in monkey LLC-MK2 cells assessed as necrotic cells at 4.4 uM measured after 24 hrs by Annexin-V-FITC/propidium iodide staining based flow cytometric method (reference value: 0.014%); assay type: functional
Trypanosoma cruzi [18] = assay: Induction of apoptosis in bloodstream trypomastigote stage of Trypanosoma cruzi Y infected in monkey LLC-MK2 cells assessed as early apoptotic cells at 2.2 uM measured after 24 hrs by Annexin-V-FITC/propidium iodide staining based flow cytometric method (reference value: 0.31%); assay type: functional
Trypanosoma cruzi [19] = assay: Induction of apoptosis in bloodstream trypomastigote stage of Trypanosoma cruzi Y infected in monkey LLC-MK2 cells assessed as necrotic cells at 5 uM measured after 24 hrs by Annexin-V-FITC/propidium iodide staining based flow cytometric method (reference value: 0.014%); assay type: functional
Trypanosoma cruzi [20] = assay: Induction of apoptosis in bloodstream trypomastigote stage of Trypanosoma cruzi Y infected in monkey LLC-MK2 cells assessed as necrotic cells at 25 uM measured after 24 hrs by Annexin-V-FITC/propidium iodide staining based flow cytometric method (reference value: 0.014%); assay type: functional
[21] = target: Cruzipain (Trypanosoma cruzi) (UniProt P25779); assay: Inhibition of Trypanosoma cruzi cruzain at 50 uM using Z-phe-Arg-aminomethylcoumarin as substrate pretreated for 10 mins measured for 5 mins by fluorometric method relative to control
How it was run: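 Cruzain at 0.5 nM in 0.1 M sodium acetate pH 5.5 with 0.1 mM β-mercaptoethanol and 0.01% Triton X-100. Compound screened at 50 µM after a 10-min preincubation with enzyme, then 2.5 µM Z-FR-AMC added. AMC fluorescence (ex 340/em 440 nm) followed for 5 min. Activity taken from initial rates relative to a DMSO control. Two independent experiments, each in triplicate.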

Chain of Cruzipain (Trypanosoma cruzi) (P25779 123-467 limits assumed): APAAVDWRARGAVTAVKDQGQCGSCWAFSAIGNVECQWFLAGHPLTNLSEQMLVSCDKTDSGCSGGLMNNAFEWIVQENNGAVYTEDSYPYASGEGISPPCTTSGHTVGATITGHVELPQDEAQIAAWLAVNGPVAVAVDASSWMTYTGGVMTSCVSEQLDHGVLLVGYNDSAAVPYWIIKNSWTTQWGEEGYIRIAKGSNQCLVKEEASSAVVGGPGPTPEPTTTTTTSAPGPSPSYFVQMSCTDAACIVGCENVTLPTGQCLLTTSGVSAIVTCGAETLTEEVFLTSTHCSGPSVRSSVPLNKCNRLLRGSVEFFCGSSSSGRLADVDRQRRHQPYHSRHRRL

| Compound | MNTC [1] [µM] | CC50 (Trypanosoma cruzi [3]) [µM] | CC50 (Trypanosoma cruzi [8]) [µM] | selectivity ratio [11] | also measured |
| --- | --- | --- | --- | --- | --- |
| C/C(=N\N=c1/scc(-c2ccc(Cl)cc2Cl)n1-c1ccccc1)c1ccccn1 | 81 | 2.7 | 1.6 | 50 to 51 | Activity (Trypanosoma cruzi [2]): 4.3%; Ratio (Trypanosoma cruzi [4]): 4 - 5; Activity (Trypanosoma cruzi [5]): 2.9%; Activity (Trypanosoma cruzi [6]): 39.4%; Activity (Trypanosoma cruzi [7]): 39.5%; Activity (Trypanosoma cruzi [9]): 4%; Activity (Trypanosoma cruzi [10]): 3.2%; Ratio (Trypanosoma cruzi [12]): 18 |
| C/C(=N\N=c1/scc(-c2ccc(Br)cc2)n1C)c1ccccn1 | 33 | 3.2 | 2.2 | 15 | Activity (Trypanosoma cruzi [13]): 4.7%; Activity (Trypanosoma cruzi [14]): 35%; Activity (Trypanosoma cruzi [15]): 4%; Activity (Trypanosoma cruzi [16]): 3%; Activity (Trypanosoma cruzi [17]): 3.15%; Activity (Trypanosoma cruzi [18]): 38%; Ratio (Trypanosoma cruzi [12]): 15 |
| O=C(Cn1ccnc1[N+](=O)[O-])NCc1ccccc1 [BENZNIDAZOLE] | 44.7 | 48.8 | 6.2 | 7.2 | Activity (Trypanosoma cruzi [19]): 4.2%; Activity (Trypanosoma cruzi [20]): 56.4% |
| C/C(=N\N=c1/scc(-c2ccc3ccccc3c2)n1-c1ccccc1)c1ccccn1 | 51 | 1.9 | 6.1 | 8 |  |
| C/C(=N\N=c1/sc(C)c(-c2ccccc2)n1C)c1ccccn1 | 97 | 6.2 | 2.7 | 36 | inhibition [21]: 73% |
| C/C(=N\N=c1/scc(-c2ccc([N+](=O)[O-])cc2)n1-c1ccccc1)c1ccccn1 | 23 | 87.4 | 3.1 | 7 |  |
| C/C(=N\N=c1/scc(-c2cccc([N+](=O)[O-])c2)n1C)c1ccccn1 | 82 | 7.8 | 2.4 | 34 | Ratio (Trypanosoma cruzi [4]): 3 |
| C/C(=N\N=c1/sc(C)c(-c2ccc(Br)cc2)n1C)c1ccccn1 | 68 | 2.9 | 3.4 | 20 |  |
| C/C(=N\N=c1/scc(-c2ccc(Cl)c(Cl)c2)n1C)c1ccccn1 | 11 | 6.9 | 2.3 | 5 | Ratio (Trypanosoma cruzi [4]): 3; Ratio (Trypanosoma cruzi [12]): 7 |
| C/C(=N\N=c1/scc(-c2ccc([N+](=O)[O-])cc2)n1C)c1ccccn1 | 36 | 13.7 | 7 | 5 |  |
| C/C(=N\N=c1/scc(-c2ccc(F)cc2)n1C)c1ccccn1 | 12 | 8.5 | 5.6 | 2 |  |
| C/C(=N\N=c1/sc(C)c(-c2ccc(Br)cc2)n1-c1ccccc1)c1ccccn1 | 30 | 17.1 | 3.1 | 10 |  |
| C/C(=N\N=c1/scc(-c2ccc(Cl)c(Cl)c2)n1-c1ccccc1)c1ccccn1 | 8 | 13.9 | 1.9 | 4 |  |
| C/C(=N\N=c1/sc(C)c(-c2ccccc2)n1-c1ccccc1)c1ccccn1 | 43 | 15.5 | 2.3 | 19 |  |
| C/C(=N\N=c1/scc(-c2ccc(-c3ccccc3)cc2)n1C)c1ccccn1 | 6 | 66.6 | 2.2 | 3 |  |
| C/C(=N\N=c1/scc(-c2ccc(Cl)cc2)n1-c1ccccc1)c1ccccn1 | 13 | 9.1 | 2 | 7 |  |
| C/C(=N\N=c1/scc(-c2ccc(Br)cc2)n1-c1ccccc1)c1ccccn1 | 10 | 6.3 | 1.8 | 6 |  |
| C/C(=N\N=c1/scc(-c2ccccc2)n1-c1ccccc1)c1ccccn1 | 51 | 93.4 | 6.3 | 8 |  |
| C/C(=N\N=c1/scc(-c2ccc3ccccc3c2)n1C)c1ccccn1 | 30 | 8.2 | 3 | 10 |  |
| C/C(=N\N=c1/scc(-c2ccc(F)cc2)n1-c1ccccc1)c1ccccn1 | 35 | 3.1 | 3.9 | 9 | inhibition [21]: 58% |
| CNC(=S)N/N=C(\C)c1ccccn1 | 22 |  | 8.8 | 2.5 |  |
| COc1ccc(-c2cs/c(=N\N=C(/C)c3ccccn3)n2C)cc1 | 20 | 4.5 | 4.6 | 4 |  |
| C/C(=N\N=c1/scc(-c2cccc([N+](=O)[O-])c2)n1-c1ccccc1)c1ccccn1 | 10 | 11 | 1.9 | 5 |  |
| C/C(=N\N=c1/scc(-c2ccc(-c3ccccc3)cc2)n1-c1ccccc1)c1ccccn1 | 7 | 47.3 | 2 | 4 |  |
| C/C(=N\N=c1/scc(-c2ccccc2)n1C)c1ccccn1 | 4 | 56 | 4 | 1 | inhibition [21]: 70% |
| C/C(=N\N=c1/scc(-c2ccc(Cl)cc2Cl)n1C)c1ccccn1 | 14 | 31.6 | 13 | 1 |  |
| C/C(=N\N=c1/scc(-c2ccc(Cl)cc2)n1C)c1ccccn1 | 20 |  | 4.5 | 4 |  |
